ChEMBL document CHEMBL3745601 (Medchemcomm, 2015)

How the values were obtained:
Mus musculus [1] = experiment: Induction of mechano-allodynia in mouse chronic constriction injury model of neuropathic pain assessed as paw withdrawal threshold on contralateral side at 3 umol/kg, po; type: organism-based; details: in vivo
Mus musculus [2] = experiment: Antineuropathic pain activity in mouse chronic constriction injury model of neuropathic pain assessed as reversal of reduction in paw withdrawal threshold of ipsilateral hind paw at 3 umol/kg, po dosed on day 7 after sciatic nerve ligation and measured at 1 hrs; type: functional
How it was run: (§1)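 Paw withdrawal threshold (g) measured at 1 h or 3 h after treatment, at day 7 (D7/BL) and at D0. % effect = [PWT at post-treatment time − PWT at D7/BL] / [PWT at D0 − PWT at D7/BL] × 100. Significance set at P<0.05. Procedures otherwise follow earlier work under IASP/NIH animal welfare guidelines.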

Mus musculus [3] = experiment: Antineuropathic pain activity in mouse chronic constriction injury model of neuropathic pain assessed as reversal of reduction in paw withdrawal threshold of ipsilateral hind paw at 3 umol/kg, po dosed on day 7 after sciatic nerve ligation and measured at 3 hrs; type: functional; set-up: scale not given: the % may be the effect or the level left; how it was run: as §1
Adenosine receptor A3 [4] = target: T1, Adenosine receptor A3 (Homo sapiens, UniProt P0DMS8); experiment: Displacement of [125I]N6-(4-amino-3-iodobenzyl)adenosine-5'-N-methyl-uronamide from human adenosine A3 receptor stably expressed in CHO cell membrane by radioligand binding assay; type: cell membranes
T1 sequence (P0DMS8 whole entry): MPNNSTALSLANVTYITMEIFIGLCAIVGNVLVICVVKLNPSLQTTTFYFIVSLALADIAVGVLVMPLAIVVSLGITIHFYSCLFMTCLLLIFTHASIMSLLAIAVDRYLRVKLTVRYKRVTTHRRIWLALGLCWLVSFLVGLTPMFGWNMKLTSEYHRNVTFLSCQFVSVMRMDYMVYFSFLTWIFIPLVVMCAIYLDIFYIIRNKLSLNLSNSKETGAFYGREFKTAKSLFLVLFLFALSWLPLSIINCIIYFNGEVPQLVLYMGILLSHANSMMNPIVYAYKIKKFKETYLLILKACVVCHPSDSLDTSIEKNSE

[5] = target: T2, Adenosine receptor A1 (Homo sapiens) (UniProt P30542); experiment: Displacement of [3H]N6-R-phenylisopropyladenosine from human adenosine A1 receptor stably expressed in CHO cell membrane at 10 uM by radioligand binding assay; type: cell membranes
T2 sequence (whole entry): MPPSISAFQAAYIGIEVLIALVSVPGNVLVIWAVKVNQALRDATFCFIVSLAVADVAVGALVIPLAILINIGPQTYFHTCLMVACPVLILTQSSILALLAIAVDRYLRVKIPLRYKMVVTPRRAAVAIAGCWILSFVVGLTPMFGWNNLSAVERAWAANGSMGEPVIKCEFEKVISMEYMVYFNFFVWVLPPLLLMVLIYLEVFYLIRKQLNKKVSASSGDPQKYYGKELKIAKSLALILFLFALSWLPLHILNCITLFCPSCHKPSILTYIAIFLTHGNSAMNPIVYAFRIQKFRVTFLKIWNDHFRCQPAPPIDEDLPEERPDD

Adenosine receptor A2a [6] = target: T3, Adenosine receptor A2a (Homo sapiens, UniProt P29274); experiment: Displacement of [3H]2-[p(2-carboxyethyl)phenyl-ethylamino]-5'-N-ethylcarboxamido-adenosine from human adenosine A2A receptor stably expressed in HEK293 cell membrane at 10 uM by radioligand binding assay; type: cell membranes
T3 sequence (P29274 whole entry): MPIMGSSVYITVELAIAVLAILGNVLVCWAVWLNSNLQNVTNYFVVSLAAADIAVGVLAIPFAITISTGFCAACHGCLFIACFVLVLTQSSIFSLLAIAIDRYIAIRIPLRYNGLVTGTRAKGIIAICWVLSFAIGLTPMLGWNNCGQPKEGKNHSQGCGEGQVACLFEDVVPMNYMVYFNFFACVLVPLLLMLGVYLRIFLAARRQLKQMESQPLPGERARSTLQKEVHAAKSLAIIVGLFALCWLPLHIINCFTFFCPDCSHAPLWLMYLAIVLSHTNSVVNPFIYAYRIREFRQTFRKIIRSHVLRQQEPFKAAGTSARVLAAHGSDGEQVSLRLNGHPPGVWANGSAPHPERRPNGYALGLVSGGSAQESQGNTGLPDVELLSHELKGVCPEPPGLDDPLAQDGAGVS

Adenosine receptor A3 [7] = target: T4, Adenosine receptor A3 (Mus musculus, UniProt Q61618); experiment: Displacement of [125I]N6-(4-amino-3-iodobenzyl)adenosine-5'-N-methyl-uronamide from mouse adenosine A3 receptor stably expressed in CHO cell membrane by radioligand binding assay; type: cell membranes
T4 sequence (Q61618 whole entry): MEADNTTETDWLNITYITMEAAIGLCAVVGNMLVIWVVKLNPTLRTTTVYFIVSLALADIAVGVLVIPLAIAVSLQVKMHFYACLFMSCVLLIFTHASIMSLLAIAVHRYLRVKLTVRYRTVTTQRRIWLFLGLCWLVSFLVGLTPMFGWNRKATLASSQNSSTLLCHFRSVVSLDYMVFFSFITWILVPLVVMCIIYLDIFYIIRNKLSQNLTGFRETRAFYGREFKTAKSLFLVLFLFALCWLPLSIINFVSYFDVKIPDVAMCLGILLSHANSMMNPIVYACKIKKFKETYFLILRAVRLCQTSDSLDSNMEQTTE

Adenosine receptor A2a [8] = target: T3, Adenosine receptor A2a; experiment: Displacement of [3H]2-[p(2-carboxyethyl)phenyl-ethylamino]-5'-N-ethylcarboxamido-adenosine from human adenosine A2A receptor stably expressed in HEK293 cell membrane by radioligand binding assay; type: cell membranes
Mus musculus [9] = experiment: Antineuropathic pain activity in mouse chronic constriction injury model of neuropathic pain assessed as reversal of reduction in paw withdrawal threshold of ipsilateral hind paw at 1 umol/kg, po dosed on day 7 after sciatic nerve ligation and measured at 1 and 3 hrs; type: functional; how it was run: as §1
Homo sapiens = organism: Homo sapiens; experiment: Selectivity ratio for human A3 adenosine receptor to human A2A adenosine receptor
PC-12 = experiment: Displacement of [3H]DTG from rat sigma 2 receptor in PC12 cells incubated for 2 hrs by liquid scintillation counting method; type: cell-based; details: dose or concentration not given here
[10] = target: Histamine H2 receptor (Homo sapiens) (UniProt P25021); experiment: Displacement of [3H]tiotidine from H2 histamine receptor (unknown origin) expressed in cells at 10 uM incubated for […] by scintillation counting method; type: cell-based
Histamine H2 receptor (Homo sapiens), sequence (P25021 whole entry): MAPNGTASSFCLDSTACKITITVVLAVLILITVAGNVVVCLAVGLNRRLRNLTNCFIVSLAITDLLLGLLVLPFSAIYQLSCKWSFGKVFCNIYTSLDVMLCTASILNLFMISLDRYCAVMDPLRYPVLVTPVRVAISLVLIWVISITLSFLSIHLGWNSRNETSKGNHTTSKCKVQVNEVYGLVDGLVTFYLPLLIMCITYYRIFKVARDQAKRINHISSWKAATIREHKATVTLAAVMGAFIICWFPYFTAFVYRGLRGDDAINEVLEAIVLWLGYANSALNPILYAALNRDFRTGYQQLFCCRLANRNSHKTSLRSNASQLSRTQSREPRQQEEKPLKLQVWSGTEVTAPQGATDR

[11] = target: Translocator protein (Rattus norvegicus) (UniProt P16257); experiment: Displacement of [3H]flunitrazepam from rat brain benzodiazepine receptor TSPO incubated for […] by liquid scintillation counting method
Translocator protein (Rattus norvegicus), sequence (P16257 whole entry, looked up): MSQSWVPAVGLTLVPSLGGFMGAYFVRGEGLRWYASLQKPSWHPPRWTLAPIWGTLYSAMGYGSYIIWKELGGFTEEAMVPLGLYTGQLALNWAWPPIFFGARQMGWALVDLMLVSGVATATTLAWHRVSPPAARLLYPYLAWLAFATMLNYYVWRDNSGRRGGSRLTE

Row | Ki (Adenosine receptor A3 [4]) [nM] | inhibition [5] [%] | inhibition (Adenosine receptor A2a [6]) [%] | SMILES | Activity (Mus musculus [1]) | Emax at 3 µmol/kg (Mus musculus [2]) [%] | Activity (Mus musculus [3]) [%] | other results
1 | 2.21 | 25 | 8 | CNC(=O)[C@@]12C[C@@H]1[C@@H](n1cnc3c(NC)nc(-n4cc(-c5cnccn5)nn4)nc31)[C@H](O)[C@@H]2O | Non-toxic | 76.6 | 26.6 | 
2 | 0.95 |  | 31 | CNC(=O)[C@@]12C[C@@H]1[C@@H](n1cnc3c(NC)nc(-n4cc(-c5ccccc5Cl)nn4)nc31)[C@H](O)[C@@H]2O | Non-toxic | 69.1 | 7.9 | 
3 | 1.84 | 29 | 26 | CNC(=O)[C@@]12C[C@@H]1[C@@H](n1cnc3c(NC)nc(-n4cc(-c5ccccn5)nn4)nc31)[C@H](O)[C@@H]2O | Non-toxic | 60.9 | 21.1 | 
4 | 0.91 | 68 | 42 | CNC(=O)[C@@]12C[C@@H]1[C@@H](n1cnc3c(NCCc4ccccc4)nc(I)nc31)[C@H](O)[C@@H]2O |  |  |  | 
5 | 1.06 |  | 39 | CNC(=O)[C@@]12C[C@@H]1[C@@H](n1cnc3c(NC)nc(-n4cc(-c5ccc(F)c(F)c5)nn4)nc31)[C@H](O)[C@@H]2O | Non-toxic | 75.2 | 27 | 
6 | 0.54 |  | 1 | CNC(=O)[C@@]12C[C@@H]1[C@@H](n1cnc3c(NC)nc(N=[N+]=[N-])nc31)[C@H](O)[C@@H]2O |  |  |  | 
7 | 6.66 | 58 |  | CNC(=O)[C@@]12C[C@@H]1[C@@H](n1cnc3c(NCCc4ccccc4)nc(-n4cc(-c5ccc(Cl)s5)nn4)nc31)[C@H](O)[C@@H]2O | Non-toxic | 94.1 | 82.9 | 
8 | 3.48 | 14 | 27 | CNC(=O)[C@@]12C[C@@H]1[C@@H](n1cnc3c(NC)nc(-n4cc(-c5ncccn5)nn4)nc31)[C@H](O)[C@@H]2O | Non-toxic | 92.7 | 36.2 | Ki (Adenosine receptor A3 [7]): 334 nM
9 | 1.53 |  |  | CNC(=O)[C@@]12C[C@@H]1[C@@H](n1cnc3c(NC4CCC4)nc(I)nc31)[C@H](O)[C@@H]2O |  |  |  | Ki (Adenosine receptor A2a [8]): > 10000 nM
10 | 9.02 |  |  | CNC(=O)[C@@]12C[C@@H]1[C@@H](n1cnc3c(NCc4cccc(Cl)c4)nc(-n4cc(-c5ccc(Cl)s5)nn4)nc31)[C@H](O)[C@@H]2O | Non-toxic | 94.7 | 91 | inhibition in vivo at 1 µmol/kg (Mus musculus [9]): 70%
11 | 0.58 |  | 7 | CNC(=O)[C@@]12C[C@@H]1[C@@H](n1cnc3c(NC)nc(-n4cc(-c5ccc(Br)s5)nn4)nc31)[C@H](O)[C@@H]2O | Non-toxic | 69.1 | 13.5 | 
12 | 1.25 | 12 | 40 | CNC(=O)[C@@]12C[C@@H]1[C@@H](n1cnc3c(NC)nc(-n4cc(-c5cc6ccccc6o5)nn4)nc31)[C@H](O)[C@@H]2O | Non-toxic | 74 | 22.3 | 
13 | 0.69 |  | 11 | CCNc1nc(N=[N+]=[N-])nc2c1ncn2[C@H]1[C@H](O)[C@H](O)[C@]2(C(=O)NC)C[C@H]12 |  |  |  | 
14 |  |  |  | CNC(=O)[C@@]12CC1[C@@H](n1cnc3c(NC)nc(C#Cc4ccccc4)nc31)[C@H](O)[C@@H]2O (single isomer, unassigned) |  |  |  | Selectivity ratio (Homo sapiens): > 3000
15 | 0.96 |  | 35 | CNC(=O)[C@@]12C[C@@H]1[C@@H](n1cnc3c(NC)nc(-n4cc(-c5ccccc5)nn4)nc31)[C@H](O)[C@@H]2O | Non-toxic | 77.4 | 27.5 | 
16 | 2.16 | 2 | 1 | CNC(=O)[C@@]12C[C@@H]1[C@@H](n1cnc3c(NC)nc(-n4cc(-c5cnn(C)c5)nn4)nc31)[C@H](O)[C@@H]2O | Non-toxic | 82.5 | 19.1 | 
17 | 7.05 |  |  | CNC(=O)[C@@]12C[C@@H]1[C@@H](n1cnc3c(NC4CCC4)nc(-n4cc(-c5ccc(Cl)s5)nn4)nc31)[C@H](O)[C@@H]2O | Non-toxic | 90.7 | 85.2 | 
18 | 0.96 |  | 51 | CNC(=O)[C@@]12C[C@@H]1[C@@H](n1cnc3c(NC)nc(-n4cc(-c5ccco5)nn4)nc31)[C@H](O)[C@@H]2O | Non-toxic | 65.3 | 21.1 | inhibition (PC-12): 50%; inhibition [10]: 50%
19 | 1.22 |  | 32 | CCNc1nc(-n2cc(-c3ccc(Cl)s3)nn2)nc2c1ncn2[C@H]1[C@H](O)[C@H](O)[C@]2(C(=O)NC)C[C@H]12 | Non-toxic | 84.9 | 17.9 | 
20 | 1.22 |  | 11 | CCNc1nc(I)nc2c1ncn2[C@H]1[C@H](O)[C@H](O)[C@]2(C(=O)NC)C[C@H]12 |  |  |  | 
21 | 0.85 |  | 46 | CNC(=O)[C@@]12C[C@@H]1[C@@H](n1cnc3c(NC4CCC4)nc(N=[N+]=[N-])nc31)[C@H](O)[C@@H]2O |  |  |  | 
22 | 0.85 | 93 |  | CNC(=O)[C@@]12C[C@@H]1[C@@H](n1cnc3c(NCCc4ccccc4)nc(N=[N+]=[N-])nc31)[C@H](O)[C@@H]2O |  |  |  | Ki (Adenosine receptor A2a [8]): 1110 nM
23 | 1.08 |  |  | CNC(=O)[C@@]12C[C@@H]1[C@@H](n1cnc3c(NCc4cccc(Cl)c4)nc(N=[N+]=[N-])nc31)[C@H](O)[C@@H]2O |  |  |  | Ki (Adenosine receptor A2a [8]): 2770 nM

Row | SMILES | Ki (Adenosine receptor A3 [4]) [nM] | inhibition [5] [%] | inhibition (Adenosine receptor A2a [6]) [%] | Activity (Mus musculus [1]) | Emax at 3 µmol/kg (Mus musculus [2]) [%] | Activity (Mus musculus [3]) [%] | other results
24 | CNC(=O)[C@@]12C[C@@H]1[C@@H](n1cnc3c(NC)nc(-n4cc(-c5ccc(Cl)s5)nn4)nc31)[C@H](O)[C@@H]2O | 0.73 | 27 | 34 | Non-toxic | 66.8 | 8.4 | inhibition (PC-12): 62%; inhibition [11]: 54%
